From PubChem
procasp7 counter: activates human procaspase-7, counter-screen for procaspase-3 activators; P55210; recombinant procaspase-7, Ac-DEVD-pNA absorbance 405 nm; D23A/D198A/D206A triple mutant, cannot self-cleave; scale: DMSO 0, 5 µM enzyme 100; activation, % at 8.5 µM; 0.093% of 330,000 active; AID 463210;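 active = percent activation above the screen-wide mean plus 3 SD, cut at about 25% in these data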
Target sequence (P55210 whole entry D23A/D198A/D206A): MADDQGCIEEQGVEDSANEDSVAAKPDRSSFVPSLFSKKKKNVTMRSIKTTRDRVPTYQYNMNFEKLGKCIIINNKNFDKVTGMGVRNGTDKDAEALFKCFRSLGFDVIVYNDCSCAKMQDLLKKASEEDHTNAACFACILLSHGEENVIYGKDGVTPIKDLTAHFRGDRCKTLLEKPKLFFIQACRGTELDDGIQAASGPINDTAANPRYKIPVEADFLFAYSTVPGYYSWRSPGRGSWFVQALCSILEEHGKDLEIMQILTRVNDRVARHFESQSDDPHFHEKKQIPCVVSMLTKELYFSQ
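System: Procaspase-7 triple mutant (PC-7 D3A); measure: % activation from two-timepoint absorbance difference, scaled to controls; times: 1 h compound preincubation, 2 h substrate cleavage, 25 °C; also added: Ac-DEVD-pNA substrate, 400 µM as added; measured by: Epi-absorbance of released pNA at 405 nm, two timepoints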
procasp3 activ: procaspase-3 (human) activation; P42574; recombinant procaspase-3 D3A, Ac-DEVD-pNA absorbance 405 nm; activation, % at 8.5 µM; 0.11% of 330,000 active; AID 463141;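 active = activation above the mean of all tested compounds plus 3 SD, cut at about 21% in these data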
Target sequence (P42574 whole entry D9A/D28A/D175A): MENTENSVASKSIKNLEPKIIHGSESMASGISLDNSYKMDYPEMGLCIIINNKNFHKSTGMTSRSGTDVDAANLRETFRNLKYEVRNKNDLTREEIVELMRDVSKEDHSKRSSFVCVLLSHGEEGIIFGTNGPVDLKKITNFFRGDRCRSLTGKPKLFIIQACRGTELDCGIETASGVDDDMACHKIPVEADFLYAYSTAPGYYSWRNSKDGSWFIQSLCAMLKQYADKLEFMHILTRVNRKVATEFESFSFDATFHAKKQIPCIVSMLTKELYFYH
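Assay system – Procaspase-3 D3A mutant, all three cleavage aspartates alanine · Controls – DMSO-only low control, 5 µM PC-3 D3A high control · Schedule – 1 h compound preincubation, 2 h substrate hydrolysis at 25 °C · Signal – 405 nm absorbance of p-nitroaniline, reads at 0 and 120 min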
PP1 counter: PP1-alpha (human) inhibition in PP5 counter-screen; inhibition, % at 6.7 µM; 0.9% of 320,000 active; purified PP1alpha, OMFP fluorescence; AID 2235; P62136;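 active = inhibition above the mean inhibition of all tested compounds plus 3 SD, computed separately for each screening campaign, cut at about 15% in these data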
PP5 primary: PP5 (human) phosphatase inhibition | 0.18% of 320,000 active | inhibition, % at 6.7 µM | purified PP5c, OMFP substrate fluorescence | P53041;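 active = inhibition above the campaign's mean inhibition across all tested compounds plus 3 SD, cut at about 9.5% in these data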
A number is an active result; – = inactive; · = not tested or not shown. Only some compounds are listed: those with a hit (about 1.2% of all), similar ones and a draw of the others.

SMILES	procasp7 counter	procasp3 activ	PP1 counter	PP5 primary
COc1cc(OC)cc(C(=O)N[C@H](C(=O)Nc2c(C)n(C)n(-c3ccccc3)c2=O)C(C)C)c1	–	–	·	·
Cc1ccc(-c2ccc(S(=O)(=O)Nc3cccnc3)cc2)cc1	–	–	16.2	–
Clc1ccc(C2=NN(c3ccccc3)C(c3ccco3)C2)cc1 (stereo unspecified)	–	–	–	–
N=C(N)SCc1ccc(Cl)cc1Cl	–	–	15.2	–
O=C(O)CN1C(=O)/C(=C\c2ccc(OC(=O)c3ccco3)cc2)SC1=S	–	–	–	–
CCN1C(=O)CSC1=Nc1cccc(C(=O)O)c1	–	–	–	–
COC(=O)c1cccc(C23CC4(C2)[C@H](CN(Cc2cccnc2)[C@@H]4c2ccccc2)C3c2ccccc2)c1 (stereo partly specified)	–	–	16.5	–
COc1cc(Cl)ccc1OCc1cc(C(=O)N2C[C@]3(C)C[C@H]2CC(C)(C)C3)no1	–	–	–	–
O=C(NCc1cccs1)c1nc2c(nnn2Cc2ccccc2Cl)c(=O)[nH]1	–	–	21.2	–
COc1cccc(C(=O)Nc2ccc(-c3nc4ccccc4o3)c(O)c2)c1	–	–	15.6	–
O=C(CSc1nccc(=O)[nH]1)NCc1ccc2c(c1)OCO2	–	–	15.5	–
Cc1nc(SCC(=O)NC2CC2)c2c(C)c(C)sc2n1	–	30	–	–
O=C(O)c1cccc(NC(=O)c2cn(-c3ccccc3)nc2-c2cc3ccccc3o2)c1	–	–	16.1	–
COCc1cc(C)nc2sc(C(=O)Nc3ccccc3C)c(N)c12	–	–	–	–
O=C(CN1C(=O)c2ccccc2S1(=O)=O)Nc1ncc(Cl)cc1Cl	–	–	·	·
Cc1ccccc1OCC(=O)OCC(=O)Nc1ncc(Cl)c(C)c1Cl	–	–	–	–
Cc1cc(Cl)ccc1OCCCC(=O)NNC(=O)c1ccncc1	–	–	–	–
Cc1cccc2sc(NNC(=O)c3ccc(S(=O)(=O)N4CCc5ccccc5C4)cc3)nc12	–	–	15.6	–
Cc1c(C(=O)N2CC3(CC(c4cccc(NC(=O)CC(c5ccccc5)c5ccccc5)c4)=NO3)C[C@@H]2C(N)=O)cc([N+](=O)[O-])cc1[N+](=O)[O-] (stereo partly specified)	–	–	16.0	–
COc1ccc(-c2nn(-c3ccccc3)cc2CN(C)CCn2ccnc2C)c(F)c1	–	–	–	–
Cc1cc(N2C(=O)C(O)=C(C(=O)c3cc4ccccc4o3)C2c2ccc(Cl)cc2)no1 (stereo unspecified)	–	–	29	–
Cn1c(N)c(C(=O)COC(=O)c2cc(-c3ccco3)nc3ccccc23)c(=O)n(Cc2ccccc2)c1=O	–	–	30	–
CN=C1N(C)C[C@@H]2[C@@H]3C(=O)N(C)C(=O)[C@@H]3[C@](C)(C(=O)OC)N12	–	–	·	·
Cc1cc(N2C(=O)C(O)=C(C(=O)c3cc4ccccc4o3)C2c2ccc(Br)cc2)no1 (stereo unspecified)	–	–	26	–
CC(NC(=O)CN(C)Cc1cccs1)c1ccccc1 (stereo unspecified)	–	–	–	–
SMILES	procasp7 counter	procasp3 activ	PP1 counter	PP5 primary
O=C(N/N=C/c1cn(-c2ccccc2)nc1-c1cc2ccccc2o1)c1ccncc1	–	–	–	–
CCOC(=O)N1CCN(S(=O)(=O)c2ccc(C(=O)NNc3nc4ccc(Cl)cc4s3)cc2)CC1	–	–	16.0	–
Cn1c(=O)c2c(SCC(=O)NCc3ccco3)nc(-c3ccccc3Cl)nc2n(C)c1=O	–	–	17.0	–
Cc1cc(C)cc(-n2c3nc4ccccc4nc3c3c(=O)n(Cc4ccco4)cnc32)c1	–	–	20	–
CCOC(=O)c1cc(-c2ccc(N3CCOCC3)cc2)nn1-c1ccc(F)cc1F	–	–	17	–
c1ccc2c(c1)ncn2CCCCOc1ccc2c(c1)CCC2	–	–	15.8	–
O=C(C1CCCO1)N1CCN(C(=S)Nc2cccc(F)c2)CC1 (stereo unspecified)	–	–	–	–
O=C(C1=C[C@@H](c2csc3ccccc23)C[C@@H](OCc2ccc(CO)cc2)O1)N1CCN(Cc2ccc3c(c2)OCO3)CC1	–	–	15.8	–
Sc1nnc(-c2ccc(Cl)cc2)n1Cc1ccccc1	–	–	15.3	–
O=C(Cn1nc(-c2ccccc2)c2ccccc2c1=O)Nc1ccc(F)cc1	–	–	–	–
N#CCSc1nnc(Cc2cccc3ccccc23)n1C1CCCCC1	–	–	–	–
Cc1noc(COc2ccccc2OCC(N)=O)n1	–	–	–	–
Cc1ccc(CNS(=O)(=O)c2c(C(=O)N3CCCCC3)c(C)n(C)c2C)o1	–	–	–	–
O=C1c2c(O)cccc2C(C2OC(CO)[C@@H](O)[C@H](O)[C@H]2O)c2cc(CO)cc(O)c21 (stereo partly specified)	–	–	–	–
Cc1ccccc1C(C)NS(=O)(=O)c1ccc2c(c1)OCCO2 (stereo unspecified)	–	–	·	·
O=C(Nc1ccncc1)c1cc2ccccc2cc1O	–	–	–	–
O=C(Nc1nc(-c2ccccc2)nc2ccccc12)c1ccc(F)cc1	–	–	16	–
COc1cc(C2C(C(=O)c3ccc(C)o3)=C(O)C(=O)N2Cc2ccccc2)ccc1O (stereo unspecified)	–	–	–	–
CCc1ccc2[nH]c3nc(N/N=C/c4ccc(O)cc4O)nnc3c2c1	–	–	17	–
CC(C)c1ccccc1NC(=O)COc1ccc2c(=O)c(Oc3ccc4ccccc4c3)coc2c1	–	–	18	–
C=CCn1c(C)cc(C(=O)CSc2nnc(NCc3ccccc3)s2)c1C	–	–	–	11.6
Cc1ccccc1N(CC(=O)NC1CCCCC1)C(=O)CCC(=O)Nc1nccs1	–	–	17.2	–
CCc1ccc(Nc2nc(N)nc(CSc3nnnn3-c3ccccc3)n2)cc1	–	–	15.8	–
O=C1/C(=C\c2ccc(-c3ccccc3Cl)o2)SC(=S)N1CC1CCCO1 (stereo unspecified)	–	–	–	–
CCOc1ccc(OCCOCCn2ccnc2)cc1	–	–	–	–
NC(=O)[C@H]1CC2(CC(c3cccc(NC(=O)COc4ccc(Cl)cc4)c3)=NO2)CN1C(=O)C(c1ccccc1)c1ccccc1 (stereo partly specified)	–	–	16.5	–
